From ChEMBL document CHEMBL1141713, “Bisphosphonate inhibitors of ATP-mediated HIV-1 reverse transcriptase catalyzed excision of chain-terminating 3'-azido, 3'-deoxythymidine: a QSAR investigation” (Bioorg Med Chem, 2008)
Active and inactive are the calls of the source. No cut-off for these calls is given here.

Experiments:
[1] = Inhibition of the ATP-mediated HIV1 reverse transcriptase D67N/K70R/T215F/K219Q mutant catalyzed 3'-azido, 3'-deoxythymidine excision from AZT-terminated DNA primers; set-up: species or system Human immunodeficiency virus 1
How it was run: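 TAM-RT incubated with 5′-³²P-labeled 57/19 heteropolymeric DNA T/P whose 20 nt primer was chain-terminated with AZTMP (RT:T/P 4:1), in 50 mM Tris-HCl pH 8.0, 50 mM KCl, with or without varying bisphosphonate. Started with 10 mM MgCl₂ + 3.0 mM ATP, inorganic pyrophosphatase included. Timed aliquots quenched in formamide/EDTA dye. 20 nt and 19 nt excision product resolved on denaturing gel, quantified by phosphorimaging; IC₅₀.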

[2] = Toxicity against human MCF7 cells assessed as growth inhibition by broth microdilution method; assay type: cell-based
How it was run: (§1)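 Cells grown in RPMI-1640 with 2mM L-glutamine and 10% FBS at 37°C, 5% CO₂. Seeded at 5,000 cells/well and exposed to compounds in half-log serial dilution, 316μM–10nM (100μM–10nM when the DMSO stock was used), for 4 days. Read-out by MTT, absorbance at 600nm. IC₅₀ fitted to a rectangular hyperbola with Imax fixed at 100%.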

[3] = Toxicity against human SF268 cells assessed as growth inhibition by broth microdilution method; assay type: cell-based, SF-268; how it was run: as §1
[4] = Toxicity against human NCI-H460 cells assessed as growth inhibition by broth microdilution method; assay type: cell-based; how it was run: as §1
[5] = tested on: Human immunodeficiency virus 1; experiment: Inhibition of the ATP-mediated HIV1 reverse transcriptase D67N/K70R/T215F/K219Q mutant catalyzed DNA synthesis

SMILES	IC50 [1]	pIC50 [1]	IC50 [2]	IC50 [3]	IC50 [4]	Activity [5]
O=P(O)(O)C(O)(Cc1ccc(-c2ccc(F)cc2)cc1)P(=O)(O)O	2.9 µM	5.5	> 300 µM	> 300 µM	> 300 µM	inactive
O=P(O)(O)C(O)(Cc1ccc(-c2ccc(Cl)cc2)cc1)P(=O)(O)O	3.9 µM	5.4	> 100 µM	> 100 µM	> 100 µM	inactive
COc1ccc(-c2cccc(CC(O)(P(=O)(O)O)P(=O)(O)O)c2)cc1	2.4 µM	5.6	128 µM	139 µM	118 µM	inactive
COCc1cccc(NC(P(=O)(O)O)P(=O)(O)O)c1	9.5 µM	5	> 300 µM	> 300 µM	> 300 µM	inactive
O=P(O)(O)C(Nc1ccc(-c2ccccc2)cc1)P(=O)(O)O	302 µM	3.5	–	–	–	–
O=P(O)(O)C(Nc1cccc(-c2ccc(F)c(F)c2)c1)P(=O)(O)O	2.1 µM	5.7	> 300 µM	> 300 µM	> 300 µM	inactive
O=P(O)(O)C(O)(Cc1cccc(-c2cc(F)ccc2F)c1)P(=O)(O)O	1.5 µM	5.8	165 µM	122 µM	141 µM	inactive
O=P(O)(O)C(O)(Cc1cccc2ccccc12)P(=O)(O)O	1.3 µM	5.9	259 µM	225 µM	248 µM	inactive
CCCCCCCCC(O)(P(=O)(O)O)P(=O)(O)O	302 µM	3.5	–	–	–	–
NCCCCCC(O)(P(=O)(O)O)P(=O)(O)O [NERIDRONIC ACID]	302 µM	3.5	–	–	–	–
CN(C)c1ccccc1CC(O)(P(=O)(O)O)P(=O)(O)O	51.3 µM	4.3	> 300 µM	> 300 µM	> 300 µM	inactive
O=P(O)(O)C(O)(C[n+]1ccccc1)P(=O)(O)O	302 µM	3.5	–	–	–	–
O=P(O)(O)C(Nc1cccc(-c2cc(F)cc(F)c2)c1)P(=O)(O)O	2.2 µM	5.7	> 100 µM	> 100 µM	> 100 µM	inactive
O=P(O)(O)C(CNc1ccc(-c2ccccc2)cc1)P(=O)(O)O	4.6 µM	5.3	84 µM	95 µM	95 µM	inactive
CN(CCCc1ccccc1)CCC(O)(P(=O)(O)O)P(=O)(O)O	302 µM	3.5	–	–	–	–
CCCCCCCCCC(O)(P(=O)(O)O)P(=O)(O)O	302 µM	3.5	–	–	–	–
O=P(O)(O)C(Nc1cccc(-c2ccc(F)cc2F)c1)P(=O)(O)O	3.9 µM	5.4	> 300 µM	> 300 µM	> 300 µM	inactive
COc1ccc(-c2ccc(CC(O)(P(=O)(O)O)P(=O)(O)O)cc2)cc1	5.2 µM	5.3	–	–	–	inactive

SMILES	IC50 [1]	pIC50 [1]	IC50 [2]	IC50 [3]	IC50 [4]	Activity [5]
CCCCCCc1ccc(NC(P(=O)(O)O)P(=O)(O)O)cc1	302 µM	3.5	–	–	–	–
O=P(O)(O)C(O)(Cc1ccccc1)P(=O)(O)O	302 µM	3.5	–	–	–	–
O=P(O)(O)C(Nc1ccc(Cc2ccccc2)cc1)P(=O)(O)O	3.5 µM	5.5	> 100 µM	> 100 µM	> 100 µM	inactive
O=P(O)(O)C(O)(Cc1cccc(-c2ccc(F)c(F)c2)c1)P(=O)(O)O	1 µM	6	225 µM	236 µM	253 µM	inactive
O=P(O)(O)C(O)(Cc1cccc(Oc2ccccc2)c1)P(=O)(O)O	3.3 µM	5.5	188 µM	176 µM	212 µM	inactive
Cc1ccc(NC(P(=O)(O)O)P(=O)(O)O)cc1-c1ccccc1	5 µM	5.3	296 µM	297 µM	301 µM	inactive
COc1cccc(CC(O)(P(=O)(O)O)P(=O)(O)O)c1	5.4 µM	5.3	> 300 µM	> 300 µM	> 300 µM	inactive
CCCCCCCc1ccc(NC(P(=O)(O)O)P(=O)(O)O)cc1	302 µM	3.5	–	–	–	–
O=P(O)(O)C(Nc1cccc(-c2ccccc2)c1)P(=O)(O)O	3.2 µM	5.5	289 µM	269 µM	253 µM	inactive
O=P(O)(O)C(O)(Cc1cccc(-c2ccc(Cl)cc2)c1)P(=O)(O)O	0.9 µM	6.1	41 µM	48 µM	39 µM	inactive
O=P(O)(O)C(Nc1cccc(Br)c1)P(=O)(O)O	1 µM	6	> 300 µM	> 300 µM	> 300 µM	inactive
O=P(O)(O)C(Nc1cccc(CO)c1)P(=O)(O)O	7.9 µM	5.1	> 300 µM	> 300 µM	> 300 µM	inactive
O=P(O)(O)C(O)(Cc1ccc(Cl)c(Cl)c1)P(=O)(O)O	0.5 µM	6.3	213 µM	208 µM	241 µM	inactive
O=P(O)(O)C(O)(Cc1cccc(-c2ccc(F)cc2)c1)P(=O)(O)O	1.9 µM	5.7	173 µM	224 µM	175 µM	inactive
O=P(O)(O)C(CNc1cccc(-c2ccccc2)c1)P(=O)(O)O	11.2 µM	5	> 300 µM	> 300 µM	> 300 µM	inactive
CCCCCCCCCCCC(O)(P(=O)(O)O)P(=O)(O)O	302 µM	3.5	–	–	–	–
Nc1ccccc1CC(O)(P(=O)(O)O)P(=O)(O)O	38 µM	4.4	205 µM	186 µM	187 µM	inactive
